Experimental data reported in ChEMBL document CHEMBL4699586, “Synthesis and biological evaluation of NQO1-activated prodrugs of podophyllotoxin as antitumor agents” (Bioorg Med Chem, 2020).
pIC50: −log10 of the molar value. Active and inactive are the calls of the source. The rule behind the calls is not given here.

Key:
A549 [1] = assay: Cytotoxicity against taxol-resistant human A549 cells assessed as reduction in cell viability incubated for 48 hrs by MTT assay; format: functional, cell-based; details: A549, 48 h
In short: (§1)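 Cell lines A549, HepG2, hypoxic A549/Hyp and HepG2/Hyp, taxol-resistant A549/T, and normal LO2. Log-phase cells allowed to adhere in 96-well plates, then exposed to compound for 48 h. MTT added for 2–3 h. Formazan dissolved in DMSO and absorbance read at 570 nm; IC50 derived.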

HepG2 [2] = assay: Cytotoxicity against hypoxia-induced human HepG2 cells assessed as reduction in cell viability incubated for 48 hrs by MTT assay; format: functional, cell-based; details: HepG2, 48 h; in short: as §1
L02 = assay: Cytotoxicity against NQO1-deficient human L02 cells assessed as reduction in cell viability incubated for 48 hrs by MTT assay; format: cell-based; details: L02, 48 h; in short: as §1
A549 [3] = assay: Cytotoxicity against human A549 cells overexpressing NQO1 assessed as reduction in cell viability incubated for 48 hrs by MTT assay; format: functional, cell-based; details: A549, 48 h; in short: as §1
HepG2 [4] = assay: Cytotoxicity against human HepG2 cells overexpressing NQO1 assessed as reduction in cell viability incubated for 48 hrs by MTT assay; format: functional, cell-based; details: HepG2, 48 h; in short: as §1
A549 [5] = assay: Cytotoxicity against hypoxia-induced human A549 cells assessed as reduction in cell viability incubated for 48 hrs by MTT assay; format: functional, cell-based; details: A549, 48 h; in short: as §1
HepG2 [6] = assay: Induction of apoptosis in human HepG2 cells assessed as viable cells at 50 nM incubated for 24 hrs by annexin V-FITC and propidium iodide based flow cytometry analysis (reference value: 95.66 %); format: functional; details: read-out: Activity
[7] = Metabolic stability in rat plasma at 10 uM incubated for 9 hrs in presence of NADPH by HPLC analysis; format: ADME, cell-free
In short: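 Rat plasma deproteinized by vortexing and centrifugation (10000 rpm, 5 min); supernatant incubated with 10 μM substrate plus 2% Tween 80 at 37 °C for 0–540 min; after centrifugation, supernatant analysed by HPLC (UV 292 nm); run in triplicate.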

[8] = Toxicity in BALB/c mouse xenografted with human HepG2 cells assessed as damage in kidney at 5 to 10 mg/kg, ip administered every other day for 17 consecutive days and measured on day 17 by H&E staining based light microscopic analysis; format: organism-based; details: in vivo, 408 h, dose 5-10 mg/kg, time 17 day
In short: (§2)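 Six-week-old BALB/c nude mice carrying s.c. HepG2 tumours (5×10⁶ cells in PBS) randomized at 70–100 mm³, 6 per group; i.p. dosing every other day for 17 days in 5% DMSO/40% PEG300/5% Tween 80/50% saline; day-17 organs fixed in 4% paraformaldehyde, paraffin-embedded, H&E stained, light microscopy versus control.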

[9] = Toxicity in BALB/c mouse xenografted with human HepG2 cells assessed as damage in liver at 5 to 10 mg/kg, ip administered every other day for 17 consecutive days and measured on day 17 by H&E staining based light microscopic analysis; format: organism-based; details: in vivo, 408 h, dose 5-10 mg/kg, time 17 day; in short: as §2
[10] = Selectivity index, ratio of IC50 for NQO1-deficient human L02 cells to IC50 for human HepG2 cells overexpressing NQO1 incubated for 48 hrs by MTT assay
In short: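 IC50 in LO2 divided by IC50 in HepG2. Both from MTT after 48 h exposure, with absorbance read at 570 nm.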

HepG2 [11] = assay: Induction of apoptosis in human HepG2 cells assessed as necrotic cells at 50 nM incubated for 24 hrs by annexin V-FITC and propidium iodide based flow cytometry analysis (reference value: 0.94 %); format: functional
HepG2 [12] = assay: Antitumor activity against human HepG2 cells xenografted in BALB/c nude mouse assessed as tumor growth suppression at 10 mg/kg, ip administered every other day for 17 consecutive days and measured on day 17 by caliper analysis relative to control; format: functional; details: 408 h, time 17 day, read-out: TGI
In short: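 BALB/c nude mice, 6 weeks old, given 5×10^6 HepG2 cells s.c. in sterile PBS. Randomized at tumour 70–100 mm³, 6 per group. Dosing i.p. every other day for 17 days in 5% DMSO/40% PEG300/5% Tween-80/50% saline; vehicle arm as control. Caliper volume every 2 days as V = AB²/2. Tumours excised and weighed on day 17; growth inhibition rate calculated.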

HepG2 [13] = assay: Induction of apoptosis in human HepG2 cells assessed as early apoptotic cells at 50 nM incubated for 24 hrs by annexin V-FITC and propidium iodide based flow cytometry analysis (reference value: 1.84 %); format: functional
[14] = Toxicity in BALB/c mouse xenografted with human HepG2 cells assessed as damage in lung at 5 to 10 mg/kg, ip administered every other day for 17 consecutive days and measured on day 17 by H&E staining based light microscopic analysis; format: organism-based; details: in vivo, 408 h, dose 5-10 mg/kg, time 17 day; in short: as §2
[15] = molecular target: T1, NAD(P)H dehydrogenase [quinone] 1 (Homo sapiens, UniProt P15559); assay: Prodrug release assessed as recombinant NQO1 (unknown origin)-mediated podophyllotoxin formation at 20 uM measured after 30 mins in presence of NADPH by HRMS analysis; format: ADME; details: 0.5 h
In short: (§3)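 Recombinant NQO1 (final 10 μg/mL) added to start reaction in 10 mM PBS with 2% Tween 80, 100 μM NADPH and 20 μM prodrug. Incubated at 37 °C, stopped with cold acetonitrile and centrifuged cold. Supernatant analysed by HRMS for release fragments.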

[16] = molecular target: T1, NAD(P)H dehydrogenase [quinone] 1; assay: Prodrug release assessed as recombinant NQO1 (unknown origin)-mediated N-(4-methylenecyclohexa-2,5-dienylidene)methanamine formation formation at 20 uM measured after 30 mins in presence of NADPH by HRMS analysis; format: ADME; details: 0.5 h; in short: as §3
Tubulin (Homo sapiens) = Tubulin (Homo sapiens) (UniProt P68371+Q9H4B7+P0DPH7+P68366+Q13509+Q71U36+P04350+Q3ZCM7+P07437+P68363+Q9BQE3+Q6PEY2+Q13885+Q9BVA1+Q9BUF5); assay: Inhibition of microtubule assembly in human HepG2 cells at 50 nM incubated for 48 hrs by immunofluorescence microscopic analysis; format: cell-based
In short: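 HepG2 seeded 12 h at 37 °C, 5% CO₂, then exposed 48 h alongside DMSO vehicle; methanol-fixed, permeabilized in 0.5% Triton X-100/PBS, α-tubulin primary antibody overnight at 4 °C, fluorescent secondary 1 h, DAPI nuclear counterstain; fluorescence microscopy imaging of microtubule networks.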

Sus scrofa [17] = species: Sus scrofa; assay: Inhibition of porcine tubulin polymerization at 3 uM in presence of NQO1 and NADPH measured for 1 hr for every 30 sec
In short: (§4)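 Commercial tubulin polymerization kit run per manufacturer; test agent at 3 μM with vehicle control, with or without added NQO1 depending on group; absorbance at 340 nm read every 30 s for 1 h to give polymerization/depolymerization kinetic curves.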

[18] = Metabolic stability in human liver S9 fraction at 10 uM incubated for 9 hrs in presence of NADPH by HPLC analysis; format: ADME, subcellular; details: s9, 9 h
In short: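 Pooled human liver S9 fraction (0.5 mg) in 10 mM PBS pH 7.4 with 2% Tween 80, substrate 10 μM, 37 °C; started with 100 μM NADPH, quenched with cold acetonitrile at 0–540 min; centrifuged supernatant analysed by HPLC, UV 292 nm; triplicate.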

[19] = Stability of the compound in PBS buffer at 10 uM at pH 5 to 9 incubated for 9 hrs in presence of NADPH by HPLC analysis; format: physicochemical; details: pH 5, 9 h
In short: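 No NQO1 present; 10 μM substrate with 100 μM NADPH in PBS containing 2% Tween 80 across pH values 5–9 at 37 °C; timed samples quenched with cold acetonitrile, centrifuged, and quantified by C18 HPLC with UV detection at 292 nm; triplicate.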

HepG2 [20] = assay: Induction of apoptosis in human HepG2 cells assessed as late apoptotic cells at 50 nM incubated for 24 hrs by annexin V-FITC and propidium iodide based flow cytometry analysis (reference value: 1.56 %); format: functional
[21] = Toxicity in BALB/c mouse xenografted with assessed as damage in heart at 5 to 10 mg/kg, ip administered every other day for 17 consecutive days and measured on day 17 by H&E staining based light microscopic analysis; format: organism-based; details: in vivo, 408 h, dose 5-10 mg/kg, time 17 day; in short: as §2
[22] = Toxicity in BALB/c mouse xenografted with human HepG2 cells assessed as body weight reduction at 10 mg/kg, ip administered every other day for 17 consecutive days and measured on day 17; format: organism-based; details: in vivo, 408 h, time 17 day
In short: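 HepG2 xenografts in 6-week BALB/c nude mice (s.c., 5×10⁶ cells), grouped at 70–100 mm³, n=6; i.p. dosing every other day for 17 days in 5% DMSO/40% PEG300/5% Tween 80/50% saline vehicle; body weight recorded every 2 days.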

[23] = Toxicity in BALB/c mouse xenografted with human HepG2 cells assessed as damage in spleen at 5 to 10 mg/kg, ip administered every other day for 17 consecutive days and measured on day 17 by H&E staining based light microscopic analysis; format: organism-based; details: in vivo, 408 h, dose 5-10 mg/kg, time 17 day; in short: as §2
HepG2 [24] = assay: Induction of cell cycle arrest in human HepG2 cells assessed as increase in cells accumulation at G2/M phase at 50 nM incubated for 24 hrs by propidium iodide based flow cytometry analysis relative to control; format: functional
In short: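 HepG2 plated in 12-well plates for 24 h, treated with compound (50 nM) for 24 h. Harvested, washed twice in cold PBS, held in 70% ethanol for 3 h. RNase A treatment 1 h at ambient temperature, then PI stain. Phase distribution by flow cytometry, compared with DMSO control.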

Sus scrofa [25] = species: Sus scrofa; assay: Inhibition of porcine tubulin polymerization at 3 uM measured every 30 secs for 1 hr; in short: as §4
[26] = molecular target: T1, NAD(P)H dehydrogenase [quinone] 1; assay: Prodrug release assessed as recombinant NQO1 (unknown origin)-mediated 6-hydroxy-4,4,5,7-tetramethylchroman-2-one formation formation at 20 uM measured after 30 mins in presence of NADPH by HRMS analysis; format: ADME; details: 0.5 h; in short: as §3
[27] = Toxicity in BALB/c mouse xenografted with human HepG2 cells assessed as animal death at 10 mg/kg, ip administered every other day for 17 consecutive days and measured on day 17; format: organism-based; details: in vivo, 408 h, time 17 day
In short: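 HepG2 s.c. xenografts in BALB/c nude mice, 6 per group. Compound given i.p. every other day for 17 days in 5% DMSO/40% PEG300/5% Tween-80/50% saline. Deaths recorded over the experimental period. Body weight monitored every 2 days.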

T1 sequence (P15559 whole entry, the tested form may be a part): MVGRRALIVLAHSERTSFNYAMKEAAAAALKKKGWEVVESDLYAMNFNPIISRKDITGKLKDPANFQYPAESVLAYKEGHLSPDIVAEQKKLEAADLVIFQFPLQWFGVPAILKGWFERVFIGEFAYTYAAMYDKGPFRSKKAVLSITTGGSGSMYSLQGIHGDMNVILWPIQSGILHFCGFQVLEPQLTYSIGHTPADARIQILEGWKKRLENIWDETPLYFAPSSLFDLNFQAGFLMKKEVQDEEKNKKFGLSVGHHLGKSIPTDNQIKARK

Compound `COc1cc([C@@H]2c3cc4c(cc3[C@@H](OC(=O)OCc3ccc(NC(=O)CC(C)(C)C5=C(C)C(=O)C(C)=C(C)C5=O)cc3)[C@H]3COC(=O)[C@H]23)OCO4)cc(OC)c1OC` has a pIC50 (A549 [1]) of 6.24, a pIC50 (HepG2 [2]) of 6.37 and a pIC50 (L02) of 6.34. For the same compound, the pIC50 (A549 [3]) was 6.56, the pIC50 (HepG2 [4]) was 6.58 and the pIC50 (A549 [5]) was 6.22.

In the case of `COc1cc([C@@H]2c3cc4c(cc3[C@@H](OC(=O)OCc3ccc(N(C)C(=O)CC(C)(C)C5=C(C)C(=O)C(C)=C(C)C5=O)cc3)[C@H]3COC(=O)[C@H]23)OCO4)cc(OC)c1OC`, the pIC50 (A549 [1]) was 6.71, the viability at 0.05 µM (HepG2 [6]) was 63.5% and the Stabilty [7] was “Stable”. For the same compound, the Activity [8] was “Non-Toxic”, the pIC50 (HepG2 [2]) was 6.95 and the Activity [9] was “Non-Toxic”. For the same compound, the “Ratio IC50” value [10] was 3.72, the Activity (HepG2 [11]) was 18.99% and the inhibition in vivo at 10 mg/kg (HepG2 [12]) was 64%. For the same compound, the Activity (HepG2 [13]) was 1.74%, the Activity [14] was “Non-Toxic” and the Drug metabolism [15] was “Metabolite_Detected”. The Drug metabolism [16] was “Metabolite_Detected”, the inhibition (Tubulin (Homo sapiens)) was “Active” and the inhibition (Sus scrofa [17]) was “Active”. The Stabilty [18] was “Stable”, the pIC50 (L02) was 6.51 and the Stabilty [19] was “Stable”. The Activity (HepG2 [20]) was 15.76%, the pIC50 (A549 [3]) was 7.00 and the Activity [21] was “Non-Toxic”. The pIC50 (HepG2 [4]) was 7.08, the Activity [22] was “Non-Toxic” and the Activity [23] was “Non-Toxic”. For the same compound, the Activity (HepG2 [24]) was 27.3%, the inhibition (Sus scrofa [25]) was “inactive” and the pIC50 (A549 [5]) was 6.73. The Drug metabolism [26] was “Metabolite_Detected”.

Work on `COc1cc([C@@H]2c3cc4c(cc3[C@@H](OC(=O)CC(C)(C)C3=C(C)C(=O)C(C)=C(C)C3=O)[C@H]3COC(=O)[C@H]23)OCO4)cc(OC)c1OC` yielded a pIC50 (A549 [1]) of 6.52, a pIC50 (HepG2 [2]) of 6.71 and a pIC50 (L02) of 6.64. The pIC50 (A549 [3]) was 6.80, the pIC50 (HepG2 [4]) was 6.97 and the pIC50 (A549 [5]) was 6.50.

`COc1cc([C@@H]2c3cc4c(cc3[C@H](O)[C@H]3COC(=O)[C@H]23)OCO4)cc(OC)c1OC` [PODOFILOX] gave a pIC50 (A549 [1]) of 6.47, a viability at 0.05 µM (HepG2 [6]) of 83.7% and a pIC50 (HepG2 [2]) of 6.68. It also gave an Activity (HepG2 [11]) of 7.38%, an Activity (HepG2 [13]) of 2.88% and a pIC50 (L02) of 7.07. The Activity (HepG2 [20]) was 6.08%, the pIC50 (A549 [3]) was 6.98 and the pIC50 (HepG2 [4]) was 7.08. The Activity [27] was “Toxic” and the pIC50 (A549 [5]) was 6.54.
